Common to all, as to assay type: functional
Assay [1] deals with Mus musculus. Nature of the assay: Anticonvulsant activity following p.o. administration by standard maximal electroshock test in mice. The following applies: po. A digest of the protocol:
(§1)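 Supramaximal electroshock: 50-mA current (60 Hz, 0.20 s) via corneal electrodes induced hind-limb tonic extension; inhibition of this component scored as activity. Mice dosed ip and/or po in aqueous solution or suspension (ca. 0.1% Tween 80, distilled water). Tested at 30, 60, 120 and 240 min (sometimes 45 min); ten mice per time point.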
A general note: In the maximal electroshock model the usual endpoint is tonic extension of the hind limbs.

For assay [2], the system named is Mus musculus. Nature of the assay: Percentage block of the hind-limb tonic-extensor seizure was determined after application of an electric shock to mice for 30 min followed by 200 mg/kg peroral dose. To be noted: route oral. A digest of the protocol:
as §1

The subject of assay [3] is Mus musculus. Nature of the assay: Percentage block of the hind-limb tonic-extensor seizure was determined after application of an electric shock to mice for 30 min followed by 100 mg/kg intraperitoneal dose. A digest of the protocol: as §1
Assay [4] concerns Mus musculus. Nature of the assay: Percentage block of the hind-limb tonic-extensor seizure was determined after application of an electric shock to mice for 240 min followed by 100 mg/kg intraperitoneal dose. A digest of the protocol:
as §1

The test system of assay [5] is Mus musculus. The assay can be described thus: Percentage block of the hind-limb tonic-extensor seizure was determined after application of an electric shock to mice for 120 min followed by 200 mg/kg peroral dose. The following applies: route oral. The procedure, abridged:
as §1

Assay [6] deals with Mus musculus. Nature of the assay: Percentage block of the hind-limb tonic-extensor seizure was determined after application of an electric shock to mice for 60 min followed by 100 mg/kg intraperitoneal dose. A digest of the protocol: as §1
Assay [7] deals with Mus musculus. The assay can be described thus: Anticonvulsant activity by using a standard maximal electroshock test (MES) in mice, by intraperitoneal administration of the compound; Range 50-100 mg/kg. To be noted: ip. A digest of the protocol:
as §1

Assay [8] relates to Mus musculus. The assay can be described thus: Percentage block of the hind-limb tonic-extensor seizure was determined after application of an electric shock to mice for 240 min followed by 200 mg/kg peroral dose. The following applies: route oral. A digest of the protocol: as §1
Assay [9] has as its system Mus musculus. Nature of the assay: Percentage block of the hind-limb tonic-extensor seizure was determined after application of an electric shock to mice for 120 min followed by 100 mg/kg intraperitoneal dose. A digest of the protocol: as §1
The subject of assay [10] is Mus musculus. The assay can be described thus: Percentage block of the hind-limb tonic-extensor seizure was determined after application of an electric shock to mice for 60 min followed by 200 mg/kg peroral dose. To be noted: route oral. The procedure, abridged:
(§2)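 Mouse MES test: supramaximal seizure from a 50-mA current (60 Hz, 0.20-s) through corneal electrodes. […] Ten mice per time point. Compound given in aqueous solution or in suspension in ca. 0.1% Tween 80 and distilled water. Free food and water except during testing.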

The subject of assay [11] is Mus musculus. Nature of the assay: Percentage block of the hind-limb tonic-extensor seizure was determined after application of an electric shock to mice for 30 min followed by 100 mg/kg peroral dose. The following applies: route oral. The procedure, abridged: as §1
In assay [12] the test system is Mus musculus. Nature of the assay: Neurotoxic dose ED50 after po administration in mice at 4 hrs was determined. A digest of the protocol: (§3)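 Neurotoxicity measured in mice with the rotoreel test after oral dosing. TD50 is the neurotoxic dose ED50, read at 1 h (peak time for TD50) and at 4 h (approximate peak time for the MES ED50). Compound was given as an aqueous solution or as a suspension in about 0.1% Tween 80 in distilled water. Animals had free access to food and water except during testing.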

Assay [13] has as its system Mus musculus. Nature of the assay: Percentage block of the hind-limb tonic-extensor seizure was determined after application of an electric shock to mice for 240 min followed by 100 mg/kg peroral dose. To be noted: route oral. A digest of the protocol:
as §1

Assay [14] deals with Mus musculus. The assay can be described thus: Percentage block of the hind-limb tonic-extensor seizure was determined after application of an electric shock to mice for 120 min followed by 100 mg/kg peroral dose. To be noted: route oral. A digest of the protocol:
as §1

The subject of assay [15] is Mus musculus. Nature of the assay: Anticonvulsant activity by using a standard maximal electroshock test (MES) in mice by intraperitoneal administration of the compound. The following applies: ip. The procedure, abridged: as §1
Assay [16] concerns Mus musculus. Nature of the assay: Percentage block of the hind-limb tonic-extensor seizure was determined after application of an electric shock to mice for 120 min followed by 50 mg/kg intraperitoneal dose. A digest of the protocol: as §1
Assay [17] relates to Mus musculus. The assay can be described thus: Percentage block of the hind-limb tonic-extensor seizure was determined after application of an electric shock to mice for 240 min followed by 50 mg/kg intraperitoneal dose. The procedure, abridged: as §1
The test system of assay [18] is Mus musculus. The assay can be described thus: LD50 of compound after ip administration after 24 hrs was determined.
In assay [19] the test system is Mus musculus. Nature of the assay: Percentage block of the hind-limb tonic-extensor seizure was determined after application of an electric shock to mice for 30 min followed by 50 mg/kg intraperitoneal dose. A digest of the protocol:
as §1

Assay [20] relates to Mus musculus. Nature of the assay: Percentage block of the hind-limb tonic-extensor seizure was determined after application of an electric shock to mice for 60 min followed by 50 mg/kg intraperitoneal dose. A digest of the protocol: as §2
The test system of assay [21] is Mus musculus. Nature of the assay: Neurotoxic dose ED50 after po administration in mice at 1 hrs was determined. A digest of the protocol: as §3
For assay [22], the system named is Mus musculus. Nature of the assay: Percentage block of the hind-limb tonic-extensor seizure was determined after application of an electric shock to mice for 60 min followed by 100 mg/kg peroral dose. The following applies: route oral. A digest of the protocol:
as §2

For assay [23], the system named is Mus musculus. Nature of the assay: Percentage block of the hind-limb tonic-extensor seizure was determined after application of an electric shock to mice for 240 min followed by 40 mg/kg peroral dose. To be noted: route oral. A digest of the protocol:
as §1

Assay [24] deals with Mus musculus. The assay can be described thus: Percentage block of the hind-limb tonic-extensor seizure was determined after application of an electric shock to mice for 30 min followed by 40 mg/kg peroral dose. To be noted: route oral. The procedure, abridged:
as §1

Assay [25] deals with Mus musculus. Nature of the assay: Percentage block of the hind-limb tonic-extensor seizure was determined after application of an electric shock to mice for 60 min followed by 40 mg/kg peroral dose. The following applies: route oral. The procedure, abridged: as §2
For assay [26], the system named is Mus musculus. The assay can be described thus: Percentage block of the hind-limb tonic-extensor seizure was determined after application of an electric shock to mice for 120 min followed by 40 mg/kg peroral dose. To be noted: route oral. A digest of the protocol: as §1
For assay [27], the system named is Mus musculus. The assay can be described thus: Anticonvulsant activity was determined as percentage of block of the hind-limb tonic-extensor seizure caused by application of an electric shock to mice via corneal electrodes at 60 min by 200 mg/kg peroral dose. The following applies: route oral. The procedure, abridged:
as §1

Assay [28] relates to Mus musculus. The assay can be described thus: Anticonvulsant activity was determined as percentage of block of the hind-limb tonic-extensor seizure caused by application of an electric shock to mice via corneal electrodes at 240 min by 200 mg/kg peroral dose. To be noted: route oral. A digest of the protocol: as §1
For assay [29], the system named is Mus musculus. The assay can be described thus: Anticonvulsant activity was determined as percentage of block of the hind-limb tonic-extensor seizure caused by application of an electric shock to mice via corneal electrodes at 120 min by 200 mg/kg peroral dose. To be noted: route oral. The procedure, abridged:
as §1

In assay [30] the test system is Mus musculus. The assay can be described thus: Anticonvulsant activity was determined as percentage of block of the hind-limb tonic-extensor seizure caused by application of an electric shock to mice via corneal electrodes at 240 min by 100 mg/kg intraperitoneal dose. A digest of the protocol: as §1
The test system of assay [31] is Mus musculus. The assay can be described thus: Anticonvulsant activity was determined as percentage of block of the hind-limb tonic-extensor seizure caused by application of an electric shock to mice via corneal electrodes at 60 min by 100 mg/kg intraperitoneal dose. A digest of the protocol:
as §1

Assay [32] relates to Mus musculus. Nature of the assay: Anticonvulsant activity by using a standard maximal electroshock test (MES) in mice, by intraperitoneal administration of the compound. To be noted: ip. The procedure, abridged: as §1
Assay [33] relates to Mus musculus. Nature of the assay: Anticonvulsant activity was determined as percentage of block of the hind-limb tonic-extensor seizure caused by application of an electric shock to mice via corneal electrodes at 30 min by 100 mg/kg intraperitoneal dose. A digest of the protocol: as §1
Assay [34] has as its system Mus musculus. Nature of the assay: Anticonvulsant activity was determined as percentage of block of the hind-limb tonic-extensor seizure caused by application of an electric shock to mice via corneal electrodes at 120 min by 100 mg/kg intraperitoneal dose. A digest of the protocol:
as §1

SMILES strings stand for the structures.

With `CNS(=O)(=O)OC[C@@]12OC[C@H]3OC(C)(C)OC3C1OC(C)(C)O2` (some centres not stated), the 50% effective dose (ED50) is 200 mg/kg with Mus musculus [1] and 50 mg/kg in the assay on Mus musculus [7]. Moreover, the Block with Mus musculus [2] came out at 20%; in the assay on Mus musculus [3], 30%; in the assay with Mus musculus [4], 30%; in the assay on Mus musculus [5] it was 100%; in the assay with Mus musculus [6], 90%; with Mus musculus [8] it was 100%. For the same compound, the Block with Mus musculus [9] came out at 80%; in the assay with Mus musculus [10], 70%.

As to `CC1(C)O[C@@H]2[C@@H](CO[C@@]3(COS(N)(=O)=O)OC(C)(C)O[C@@H]23)O1` [TOPIRAMATE], the Block is reported as 40% in the assay on Mus musculus [11]; 100% in the assay with Mus musculus [13]; 80% in the assay with Mus musculus [14]; 70% in the assay on Mus musculus [16]; 50% with Mus musculus [17]; 20% with Mus musculus [19]. Besides, the Block is 60% with Mus musculus [20] and 80% with Mus musculus [22]. The TD50 was found to be 1100 mg/kg with Mus musculus [12] and 407 mg/kg with Mus musculus [21]. Further, the 50% effective dose (ED50) in the assay on Mus musculus [1] came out at 61 mg/kg; in the assay on Mus musculus [15], 64 mg/kg. The LD50 in the assay on Mus musculus [18] was > 1000 mg/kg.

`NS(=O)(=O)Cc1noc2ccccc12` [ZONISAMIDE]: the Block in the assay on Mus musculus [23] is 50%; in the assay with Mus musculus [24], 20%; in the assay with Mus musculus [25], 40%; in the assay on Mus musculus [26], 40%.

As for `NS(=O)(=O)OCC1COC2(CCCCC2)O1` (configuration not stated), the ED50 is ~150 mg/kg with Mus musculus [1] and 169 mg/kg in the assay on Mus musculus [32]. The Block was 70% in the assay with Mus musculus [2]; 30% with Mus musculus [27]; 10% in the assay with Mus musculus [28]; 20% with Mus musculus [29]; 0% in the assay with Mus musculus [30]; 10% with Mus musculus [31]. Moreover, the Block worked out at 30% with Mus musculus [33] and 0% with Mus musculus [34].

Usually ED50 stands for the dose that gives a 50% effect, or the effect in half of the subjects. Read a high ED50 as weaker potency. As a reminder, the TD50 is the dose at which the toxic effect under study appears in half of the subjects. Low values mean harm at a small dose, high ones harm only at a large dose. A word on the LD50: it is the dose at which mortality reaches 50%. Low values mean greater toxicity, high ones lower toxicity.
